Data on one compound can be found in ChEMBL document CHEMBL4308843, “Identification of ABX-1431, a Selective Inhibitor of Monoacylglycerol Lipase and Clinical Candidate for Treatment of Neurological Disorders” (J Med Chem, 2018).

Each structure is given as a SMILES string. Calls of active or inactive are those of the source. Some results are limits rather than exact numbers.

The species entered for one data set is Canis lupus familiaris. Nature of the data set: Inhibition of ABHD6 in dog brain membrane homogenates at 0.001 to 10 uM preincubated for 30 mins followed by FP-Rh addition after 30 mins by gel-based ABPP assay. It is filed as cell membranes. The gist of the method:
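Dog brain membrane homogenates (1 mg/mL protein) were preincubated with 0.001-10 µM inhibitor or DMSO for 30 min at 37°C. They were then labelled with 1 µM probe (FP-Rh or HT-01) for 30 min at 25°C. Reactions were quenched in SDS-PAGE loading buffer and scanned in-gel. ABHD6 band intensities were normalised to DMSO.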

The nature of data set [1]: Volume of distribution at steady state in Sprague-Dawley rat at 1 mg/kg, iv or 5 mg/kg, po by LC-MS analysis. It is filed as ADME, organism-based. As to conditions: in vivo, read-out: Vdss. The procedure, abridged: (§1)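 Rats (n = 3 per route) were dosed at 1 mg/kg iv (70% PEG400 in HPBCD/saline) or 5 mg/kg po (70% PEG400 in 0.5% CMC/saline), fasted overnight to 4 h post-dose. Jugular-catheter blood (~100 µL) was sampled to 24 h into 400 µL acetonitrile to stop esterases. Samples were quantified by HPLC-MS/MS, with noncompartmental analysis.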

The nature of data set [2]: Tmax in Sprague-Dawley rat at 1 mg/kg, iv or 5 mg/kg, po by LC-MS analysis. It is filed as ADME, organism-based. Particulars: in vivo. The procedure, abridged:
as §1

The nature of data set [3]: Half life in Sprague-Dawley rat at 1 mg/kg, iv by LC-MS analysis. As to conditions: in vivo. Format: ADME, organism-based. The gist of the method:
as §1

For data set [4], the system named is Mus musculus. Nature of the data set: In vivo inhibition of ABHD6 in po dosed ICR mouse brain measured 4 hrs post dose in presence of FP-Rh probe by gel-based ABPP assay. It is filed as functional. The procedure, abridged: (§2)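 Male ICR mice, 6–12 weeks old, given single oral doses (0.5–32 mg/kg, n = 3) in PEG400:ethanol:PBS (7/2/1 v/v/v) at 5 mL/kg. Brains were removed 4 h later and one hemisphere processed for gel-based ABPP. Proteome was labeled with FP-Rh (1 µM, 30 min) and read by in-gel fluorescence relative to vehicle.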

Another data set deals with Rattus norvegicus. Briefly: Effect on spontaneous locomotor activity in Sprague-Dawley rat assessed as locomotor counts at 10 mg/kg, po monitored over 10 mins period. It is filed as ADME, organism-based. As to conditions: in vivo. The gist of the method:
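Male Sprague Dawley rats (175–200 g) received vehicle (0.5% methylcellulose) or 10 mg/kg orally. Four hours later, spontaneous locomotor frequency was recorded for 10 min in a vibration-sensing Laboras cage system; n = 10 per group.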

A further data set has as its target Cytochrome P450 2C19 (Homo sapiens, UniProt P33261). Nature of the data set: Inhibition of recombinant human CYP2C19. It is filed as ADME.
Data set [5] in a line: Intrinsic clearance in human liver microsomes. It is filed as ADME, Microsome. As to conditions: read-out: CLH. A general note: Microsomes from liver hold many membrane-bound enzymes, among them those of drug oxidation.
The nature of data set [6]: Oral bioavailability in Sprague-Dawley rat at 5 mg/kg by LC-MS analysis. As to conditions: in vivo. Format: ADME, organism-based. The gist of the method:
as §1

The test system of data set [7] is Mus musculus. Briefly: In vivo inhibition of CES1c in po dosed ICR mouse brain measured 4 hrs post dose in presence of FP-Rh probe by gel-based ABPP assay. Format: functional. The gist of the method: as §2
Data set [8] deals with T1, Monoglyceride lipase (Rattus norvegicus) (UniProt Q8R431).
T1 sequence (whole entry): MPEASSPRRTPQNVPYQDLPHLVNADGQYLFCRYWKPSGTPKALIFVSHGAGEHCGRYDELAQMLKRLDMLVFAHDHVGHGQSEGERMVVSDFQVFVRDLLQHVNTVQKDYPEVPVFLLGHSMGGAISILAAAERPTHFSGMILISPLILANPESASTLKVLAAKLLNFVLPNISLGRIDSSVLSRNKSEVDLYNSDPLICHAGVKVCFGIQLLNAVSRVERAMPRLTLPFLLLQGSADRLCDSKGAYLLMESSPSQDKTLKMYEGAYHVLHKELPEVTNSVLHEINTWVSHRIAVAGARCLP
Nature of the data set: Inhibition of MGLL in rat brain membrane homogenates at 0.001 to 10 uM preincubated for 30 mins followed by FP-Rh addition after 30 mins by gel-based ABPP assay. Format: cell membranes. The procedure, abridged:
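Brain protein homogenates (1 mg/mL) treated with compound 0.001–10 µM or DMSO, 30 min at 37°C, then 1 µM FP-Rh (MGLL) or HT-01 (ABHD6), 30 min at 25°C.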

Data set [9] concerns the target T2, Platelet-activating factor acetylhydrolase (Homo sapiens, UniProt Q13093).
T2 sequence (Q13093 whole entry): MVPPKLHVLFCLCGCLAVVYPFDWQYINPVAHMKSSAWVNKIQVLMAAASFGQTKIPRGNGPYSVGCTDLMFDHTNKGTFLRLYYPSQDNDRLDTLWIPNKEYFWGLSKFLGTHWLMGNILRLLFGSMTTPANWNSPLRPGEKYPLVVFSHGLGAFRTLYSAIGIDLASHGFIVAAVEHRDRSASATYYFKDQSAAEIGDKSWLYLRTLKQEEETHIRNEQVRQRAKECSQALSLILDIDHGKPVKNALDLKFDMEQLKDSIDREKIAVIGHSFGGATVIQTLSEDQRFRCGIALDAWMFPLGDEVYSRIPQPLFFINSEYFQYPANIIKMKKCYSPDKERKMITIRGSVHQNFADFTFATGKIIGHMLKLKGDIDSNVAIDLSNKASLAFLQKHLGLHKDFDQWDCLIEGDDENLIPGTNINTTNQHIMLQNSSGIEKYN
Nature of the data set: Inhibition of PLA2G7 derived from human PC3 cell lysates preincubated for 30 mins followed by JW912 addition after 30 mins by gel-based ABPP assay. It is filed as subcellular, Lysate.

In data set [10] the test system is Mus musculus. Nature of the data set: In vivo inhibition of MGLL in po dosed ICR mouse brain assessed as increase in 2-AG measured at 4 hrs post dose by LC-MS/MS analysis. Format: functional, organism-based. The gist of the method:
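Male ICR mice, 6–12 weeks old, single oral gavage 0.5–32 mg/kg in PEG400:ethanol:PBS (7/2/1), 5 mL/kg, n = 3. Killed at 4 h; one brain hemisphere for gel-based ABPP with FP-Rh (MGLL band quantified), the other for 2-AG by LC-MS/MS.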

Data set [11] is described as follows: Stability in Sprague-Dawley rat plasma. Format: ADME, cell-free.
Data set [12] has as its system Mus musculus. Nature of the data set: In-vivo inhibition of MGLL in ICR mouse brain assessed as target engagement at 5 mg/kg, po measured 4 hrs post dose by gel-based ABPP assay relative to control. It is filed as functional. The arrangement: scale not given: the % may be the effect or the level left. The gist of the method:
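Mice received a single 5 mg/kg oral gavage dose. Whole brains were collected 4 h post-dose and target engagement was read by gel-based ABPP with FP-Rh probe.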

A short description of data set [13]: Substrate activity at BCRP (unknown origin) at 10 uM. Format: ADME. Particulars: human.

Broadly, the Tmax is the time at which the peak concentration occurs. Usually half-life stands for the time needed for the level to fall by half in the phase considered. A word on the ED50: it is the dose at which the effect has come halfway, by size or by number of responders. A word on the IC50: it is the concentration that inhibits the measured activity by half. As usually defined, the bioavailability is dose-corrected exposure relative to a reference, in per cent.

Chain of Cytochrome P450 2C19 (P33261 whole entry): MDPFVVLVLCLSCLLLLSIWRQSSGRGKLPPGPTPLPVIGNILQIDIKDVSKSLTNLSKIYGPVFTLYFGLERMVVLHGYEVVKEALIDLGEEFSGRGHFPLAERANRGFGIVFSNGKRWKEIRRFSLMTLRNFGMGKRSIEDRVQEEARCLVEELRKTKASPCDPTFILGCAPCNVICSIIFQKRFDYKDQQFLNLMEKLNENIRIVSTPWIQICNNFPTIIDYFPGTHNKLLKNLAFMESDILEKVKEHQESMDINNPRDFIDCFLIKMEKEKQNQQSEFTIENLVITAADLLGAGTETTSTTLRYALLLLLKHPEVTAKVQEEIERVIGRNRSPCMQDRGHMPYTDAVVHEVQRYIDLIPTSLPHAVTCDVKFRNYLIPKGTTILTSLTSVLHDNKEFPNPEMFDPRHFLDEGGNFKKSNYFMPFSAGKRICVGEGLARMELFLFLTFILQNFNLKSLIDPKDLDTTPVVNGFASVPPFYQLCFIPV

As to `O=C(OC(C(F)(F)F)C(F)(F)F)N1CCN(Cc2ccc(C(F)(F)F)cc2N2CCCC2)CC1` [ELCUBRAGISTAT], the inhibition entry (in the data set listed under Canis lupus familiaris; in data set [8]) was “Active” throughout. The Vd in data set [1] was found to be 3.2 L/kg. In addition, in [2], the Tmax came out at 8 h. Also, the half-life in data set [3] is 216 min. Also, the median effective dose (ED50) in the data set with Mus musculus [4] and in the data set on Mus musculus [7] was 32 mg/kg throughout. For the same compound, the figures for the Activity result (with Rattus norvegicus; with Mus musculus [12]; in data set [13]) were “Non-Toxic”, 100% and “Not Active”, respectively. The IC50 was more than 50 µM on Cytochrome P450 2C19 and more than 10 µM in data set [9]. Further, the microsomal CLint in [5] was determined as 19 µL/min/mg. The same compound registered a bioavailability in [6] of 64%. Besides, in the data set with Mus musculus [10], the inhibition entry was “Dose-dependent effect”. For the same compound, the Stability entry in [11] was “Unstable”.
